In ChEMBL document CHEMBL4411317 (Bioorg Med Chem, 2019):

Assays:
Dipeptidyl peptidase 9 = Dipeptidyl peptidase 9 (Homo sapiens, UniProt Q86TI2); experiment: Inhibition of recombinant full-length human N-terminal GST-tagged DPP9 expressed in Sf9 insect cells using Gly-Pro-AMC as substrate measured at 60 secs interval for 20 mins by fluorescence assay
Dipeptidyl peptidase 8 = Dipeptidyl peptidase 8 (Homo sapiens, UniProt Q6V1X1); experiment: Inhibition of recombinant full-length human N-terminal GST-tagged DPP8 expressed in Sf9 insect cells using Gly-Pro-AMC as substrate measured at 60 secs interval for 20 mins by fluorescence assay
Dipeptidyl peptidase 8, sequence (Q6V1X1 whole entry): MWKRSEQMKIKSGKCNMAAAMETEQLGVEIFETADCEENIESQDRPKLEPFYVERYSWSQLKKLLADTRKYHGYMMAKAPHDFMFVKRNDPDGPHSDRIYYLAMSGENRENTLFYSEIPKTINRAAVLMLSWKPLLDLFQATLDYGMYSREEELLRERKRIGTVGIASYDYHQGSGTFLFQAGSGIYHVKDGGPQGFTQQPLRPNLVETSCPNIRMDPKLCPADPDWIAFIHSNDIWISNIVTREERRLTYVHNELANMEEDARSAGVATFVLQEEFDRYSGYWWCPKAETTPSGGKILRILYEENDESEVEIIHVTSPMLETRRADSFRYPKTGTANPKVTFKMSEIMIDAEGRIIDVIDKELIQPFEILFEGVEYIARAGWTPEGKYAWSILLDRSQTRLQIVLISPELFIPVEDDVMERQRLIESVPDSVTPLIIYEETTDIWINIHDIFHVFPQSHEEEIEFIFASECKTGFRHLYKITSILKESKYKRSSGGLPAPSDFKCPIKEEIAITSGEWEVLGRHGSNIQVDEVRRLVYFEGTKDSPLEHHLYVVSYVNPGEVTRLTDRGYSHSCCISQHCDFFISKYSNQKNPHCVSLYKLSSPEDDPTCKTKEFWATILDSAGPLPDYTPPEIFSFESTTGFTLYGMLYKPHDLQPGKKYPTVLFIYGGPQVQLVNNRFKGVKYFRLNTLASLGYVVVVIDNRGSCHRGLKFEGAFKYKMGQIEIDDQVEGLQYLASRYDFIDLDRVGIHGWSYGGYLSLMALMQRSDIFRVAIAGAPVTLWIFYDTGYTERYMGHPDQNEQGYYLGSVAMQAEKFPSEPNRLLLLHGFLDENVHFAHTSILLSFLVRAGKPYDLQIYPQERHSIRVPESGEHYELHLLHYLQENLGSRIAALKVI

[1] = Retention time of the compound in rat plasma by LC/MS/MS method; format: ADME, cell-free
[2] = Retention time of the compound in water at 1 uM by LC/MS/MS method; format: physicochemical; settings: buffer
[3] = Cytotoxicity against human LO2 cells assessed as cell viability at 100 uM after 48 hrs by MTT assay relative to control; format: cell-based, L02; settings: read-out: Activity
Method in brief: (§1)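 Hepatic LO2 cells grown in DMEM with 10% FBS and antibiotics at 37 °C, 5% CO2; log-phase cells seeded at 1 × 10^4 per well and exposed to compounds for 48 h. MTT (5 mg/mL stock in PBS) added 4 h before end; formazan dissolved in DMSO, absorbance read at 490 nm.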

[4] = Cytotoxicity against human LO2 cells assessed as cell viability at 50 uM after 48 hrs by MTT assay relative to control; format: cell-based, L02; settings: read-out: Activity; method in brief: as §1
Mus musculus = experiment: Hypoglycemic activity in po dosed Kunming mouse assessed as decrease in blood glucose AUC (0 to 120 mins) administered as single dose treated for 30 mins prior to glucose load by OGTT; format: functional, organism-based
Method in brief: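 Male Kunming mice (20±2 g) fasted overnight (12 h), randomized (n = 8), given a single oral dose suspended in water vehicle; oral glucose 3 g/kg 30 min later. Blood sampled at -30, 0, 15, 30, 60 and 120 min; glucose AUC0–120 min versus vehicle, mean ± SEM, one-way ANOVA with Dunnett's test.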

[5] = Retention time of the compound in rat plasma at 1 uM by LC/MS/MS method; format: ADME, cell-free
[6] = Drug metabolism in rat plasma assessed as (R)-2-((4-(3-Aminopiperidin-1-yl)-3-(but-2-yn-1-yl)-2,6-dioxo-3,6-dihydropyrimidin-1(2H)-yl)methyl)-6-fluorobenzoic acid hydrochloride formation at 1 uM after 30 mins by LC/MS/MS method; format: ADME, cell-free; settings: 0.5 h
Method in brief: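 Ester prodrug incubated with rat plasma at 37 °C for 0 and 30 min; ester and formed acid quantified by LC/MS/MS.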

[7] = Cytotoxicity against human LO2 cells assessed as cell viability at 20 uM after 48 hrs by MTT assay relative to control; format: cell-based, L02; settings: read-out: Activity; method in brief: as §1

Dipeptidyl peptidase 9, sequence (Q86TI2 whole entry): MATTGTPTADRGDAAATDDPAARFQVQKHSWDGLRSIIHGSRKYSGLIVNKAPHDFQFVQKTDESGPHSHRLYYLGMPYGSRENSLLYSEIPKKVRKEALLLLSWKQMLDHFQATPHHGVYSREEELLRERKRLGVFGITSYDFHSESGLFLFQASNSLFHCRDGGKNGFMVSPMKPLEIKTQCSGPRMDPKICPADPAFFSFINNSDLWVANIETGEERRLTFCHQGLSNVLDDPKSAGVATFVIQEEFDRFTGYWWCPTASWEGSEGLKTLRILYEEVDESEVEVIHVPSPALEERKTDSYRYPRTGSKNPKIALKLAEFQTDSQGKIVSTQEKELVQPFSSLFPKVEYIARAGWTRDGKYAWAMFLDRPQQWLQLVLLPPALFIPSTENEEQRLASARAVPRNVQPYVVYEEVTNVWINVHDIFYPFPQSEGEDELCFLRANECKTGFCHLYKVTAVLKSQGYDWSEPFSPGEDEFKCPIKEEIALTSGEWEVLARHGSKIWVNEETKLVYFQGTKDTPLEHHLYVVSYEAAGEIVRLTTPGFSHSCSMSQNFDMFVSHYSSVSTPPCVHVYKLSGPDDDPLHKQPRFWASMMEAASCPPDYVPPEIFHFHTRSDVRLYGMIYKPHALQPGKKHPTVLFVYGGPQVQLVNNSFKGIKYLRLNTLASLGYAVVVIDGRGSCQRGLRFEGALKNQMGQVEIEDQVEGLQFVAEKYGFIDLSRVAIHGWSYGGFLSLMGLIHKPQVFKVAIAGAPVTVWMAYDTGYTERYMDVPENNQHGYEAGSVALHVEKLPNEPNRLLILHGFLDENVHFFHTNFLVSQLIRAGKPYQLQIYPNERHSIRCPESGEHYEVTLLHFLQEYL

SMILES | IC50 (Dipeptidyl peptidase 9) | IC50 (Dipeptidyl peptidase 8) | viability at 48 h, 100 µM [3] | further results
CC#CCn1c(N2CCC[C@@H](N)C2)cc(=O)n(Cc2ccc(F)cc2C(=O)O)c1=O | > 100 µM | > 100 µM | – | –
CC#CCn1c(N2CCC[C@@H](N)C2)cc(=O)n(Cc2cccc(F)c2C(=O)O)c1=O | – | – | 70% | Retention_time [1]: 2 min; Retention_time [2]: 2.03 min; viability at 48 h, 50 µM [4]: 90%
COc1cccc2c1C(=O)c1c(O)c3c(c(O)c1C2=O)C[C@@](O)(C(=O)CO)C[C@@H]3O[C@H]1C[C@H](N)[C@H](O)[C@H](C)O1 [DOXORUBICIN] | – | – | – | viability at 48 h, 20 µM [7]: 11%
CC#CCn1c(N2CCC[C@@H](N)C2)cc(=O)n(Cc2ccccc2C(=O)O)c1=O | > 100 µM | > 100 µM | – | –
CC#CCn1c(N2CCC[C@@H](N)C2)cc(=O)n(Cc2ccc(Cl)cc2C(=O)O)c1=O | > 100 µM | > 100 µM | – | –

Further lines, with some results ahead:

IC50 (Dipeptidyl peptidase 9) | IC50 (Dipeptidyl peptidase 8) | SMILES | viability at 48 h, 100 µM [3] | further results
> 100 µM | > 100 µM | CC#CCn1c(N2CCC[C@@H](N)C2)cc(=O)n(Cc2ccc(Br)cc2C(=O)O)c1=O | – | –
> 100 µM | > 100 µM | CC#CCn1c(N2CCC[C@@H](N)C2)cc(=O)n(Cc2cc(C#N)ccc2C(=O)O)c1=O | – | –
> 100 µM | > 100 µM | CC#CCn1c(N2CCC[C@@H](N)C2)cc(=O)n(Cc2cc(OC)ccc2C(=O)O)c1=O | – | –
> 100 µM | > 100 µM | CC#CCn1c(N2CCC[C@@H](N)C2)cc(=O)n(Cc2cccc(F)c2C(=O)OC)c1=O | 70% | Activity (Mus musculus): Dose-dependent effect; Retention_time [5]: 5.41 min; Drug metabolism [6]: Metabolite_Detected; Retention_time [2]: 5.41 min; viability at 48 h, 50 µM [4]: 90%
> 100 µM | > 100 µM | CC#CCn1c(N2CCC[C@@H](N)C2)cc(=O)n(Cc2cc(Br)ccc2C(=O)O)c1=O | 70% | viability at 48 h, 50 µM [4]: 90%
> 100 µM | > 100 µM | CC#CCn1c(N2CCC[C@@H](N)C2)cc(=O)n(Cc2cc(Br)ccc2C(=O)OC)c1=O | 14% | –
